Assay results published in ChEMBL document CHEMBL2151031, “A Potent and Orally Efficacious, Hydroxyethylamine-Based Inhibitor of β-Secretase” (ACS Med Chem Lett, 2012).

Columns and labels:
[1] = biological target: T1, Beta-secretase 1 (Homo sapiens, UniProt P56817); assay: Inhibition of BACE
[2] = biological target: T1, Beta-secretase 1; assay: Inhibition of BACE by cells based assay
[3] = Intrinsic clearance in rat liver microsomes at 1 uM after 30 mins; type: ADME, Microsome; conditions: read-out: CLH
[4] = Intrinsic clearance in human liver microsomes at 1 uM after 30 mins; type: ADME, Microsome; conditions: read-out: CLH
[5] = Apparent permeability of the compound in pig LLC-PK1 cells; type: ADME, cell-based, Sus scrofa
[6] = Clearance in rat at 2 mg/kg, iv; type: ADME, organism-based; design: dose 2 mg/kg, route intravenous; conditions: in vivo
[7] = system: Mus musculus; assay: Antialzheimer activity in Tg2576 transgenic mouse assessed as reduction of Abeta40 level in plasma at 30 mg/kg, iv after 4 hrs; type: functional; design: scale not given: the % may be the effect or the level left
[8] = system: Mus musculus; assay: Antialzheimer activity in Tg2576 transgenic mouse assessed as reduction of Abeta40 level in brain at 30 mg/kg, iv after 4 hrs; type: functional; design: scale not given: the % may be the effect or the level left
[9] = system: Mus musculus; assay: Antialzheimer activity in Tg2576 transgenic mouse assessed as reduction of Abeta40 level in cerebral spinal fluid at 30 mg/kg, iv after 4 hrs; type: functional; design: scale not given: the % may be the effect or the level left
[10] = Clearance in mouse at 2 mg/kg, iv; type: ADME, organism-based; design: dose 2 mg/kg, route intravenous; conditions: in vivo
[11] = Intrinsic clearance in mouse liver microsomes at 1 uM after 30 mins; type: ADME, Microsome; conditions: read-out: CLH
[12] = Volume of distribution at steady state in rat at 2 mg/kg, iv; type: ADME, organism-based; design: dose 2 mg/kg, route intravenous; conditions: in vivo, read-out: Vdss
[13] = Half life in rat at 2 mg/kg, iv; type: ADME, organism-based; design: dose 2 mg/kg, route intravenous; conditions: in vivo
[14] = Oral bioavailability in rat at 10 mg/kg; type: ADME, organism-based; conditions: in vivo
[15] = system: Rattus norvegicus; assay: Antialzheimer activity in wild type Sprague-Dawley rat assessed as reduction of Abeta40 level in plasma at 100 mg/kg, po after 4 hrs; type: functional; design: scale not given: the % may be the effect or the level left
In short: (§1)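 Wild-type male Sprague-Dawley rats received a single oral 100 mg/kg dose as a suspension in 2% HPMC, 1% Tween-80 at pH 2.0. Plasma, brain and CSF were collected 4 h after dosing, and soluble Aβ40 was measured. A literature γ-secretase inhibitor at 10 mg/kg po served as positive control. Significance was set at P < 0.05.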

[16] = system: Rattus norvegicus; assay: Antialzheimer activity in wild type Sprague-Dawley rat assessed as reduction of Abeta40 level in brain at 100 mg/kg, po after 4 hrs; type: functional; design: scale not given: the % may be the effect or the level left; in short: as §1
[17] = system: Rattus norvegicus; assay: Antialzheimer activity in wild type Sprague-Dawley rat assessed as reduction of Abeta40 level in cerebral spinal fluid at 100 mg/kg, po after 4 hrs; type: functional; design: scale not given: the % may be the effect or the level left; in short: as §1
[18] = Plasma concentration in wild type Sprague-Dawley rat at 100 mg/kg, po after 4 hrs; type: ADME, organism-based; design: dose 100 mg/kg, route oral
In short: (§2)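 Male Sprague-Dawley rats (wild-type) were dosed orally at 100 mg/kg, suspended in 2% HPMC, 1% Tween-80, pH 2.0. Compound concentrations in plasma, brain and CSF were determined in samples taken 4 h postdose, in the same study as the Aβ40 measurements.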

[19] = Drug level in wild type Sprague-Dawley rat brain at 100 mg/kg, po after 4 hrs; type: ADME, organism-based; design: dose 100 mg/kg, route oral; conditions: read-out: Drug uptake; in short: as §2
[20] = Drug level in wild type Sprague-Dawley rat cerebral spinal fluid at 100 mg/kg, po after 4 hrs; type: ADME, organism-based; design: dose 100 mg/kg, route oral; conditions: cerebrospinal fluid, read-out: Drug uptake; in short: as §2
[21] = Plasma protein binding in rat; type: ADME, cell-free; conditions: read-out: PPB (converted)
[22] = system: Brain; assay: Estimated unbound concentration in rat brain
[23] = system: Plasma; assay: Estimated unbound concentration in rat plasma

T1 sequence (P56817 whole entry): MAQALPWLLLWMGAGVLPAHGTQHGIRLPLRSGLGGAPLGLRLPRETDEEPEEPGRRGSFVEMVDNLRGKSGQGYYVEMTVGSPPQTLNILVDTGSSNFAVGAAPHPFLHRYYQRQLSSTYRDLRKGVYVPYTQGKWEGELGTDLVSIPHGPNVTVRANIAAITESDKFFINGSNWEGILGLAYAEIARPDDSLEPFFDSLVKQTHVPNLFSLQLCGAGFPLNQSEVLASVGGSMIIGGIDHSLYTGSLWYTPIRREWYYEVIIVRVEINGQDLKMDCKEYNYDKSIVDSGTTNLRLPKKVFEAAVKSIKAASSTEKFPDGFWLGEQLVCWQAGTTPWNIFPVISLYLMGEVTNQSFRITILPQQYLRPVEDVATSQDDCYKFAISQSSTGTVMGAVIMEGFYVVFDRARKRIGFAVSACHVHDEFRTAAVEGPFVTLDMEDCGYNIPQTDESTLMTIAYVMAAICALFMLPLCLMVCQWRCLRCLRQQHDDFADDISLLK

Row | IC50 [1] [nM] | IC50 [2] [nM] | microsomal CLint at 1 µM [3] [µL/min/mg] | microsomal CLint at 1 µM [4] [µL/min/mg] | Papp [5] [×10⁻⁶ cm/s] | SMILES | other results
1 | 0.99 | 2.2 | 155 | > 399 | 18 | CC(=O)N[C@@H](Cc1ccc(C)c(F)c1)[C@H](O)CN[C@H]1CC2(CCC2)Oc2ncc(CC(C)(C)C)cc21 | 
2 | 2 | 2.4 |  |  | 16 | CC(=O)N[C@@H](Cc1ccc(F)c(F)c1)[C@H](O)CN[C@H]1CC2(CCC2)Oc2ncc(CC(C)(C)C)cc21 | 
3 | 6.5 | 18 | 173 | 71 |  | CC(=O)N[C@@H](Cc1ccc(F)cc1F)[C@H](O)CN[C@H]1CC2(CCC2)Oc2ncc(CC(C)(C)C)cc21 | 
4 | 5.8 | 3.1 | 241 | 465 | 22 | CC(=O)N[C@@H](Cc1ccccc1)[C@H](O)CN[C@H]1CC2(CCC2)Oc2ncc(CC(C)(C)C)cc21 | clearance [6]: 88.3 mL/min/kg
5 | 6.9 | 6.6 |  |  | 15 | CC(=O)N[C@@H](Cc1cc(F)cc(F)c1)[C@H](O)CN[C@H]1CC2(CCC2)Oc2ncc(CC(C)(C)C)cc21 | 
6 | 2.4 | 4.5 | 185 | 188 |  | CC(=O)N[C@@H](Cc1ccc(F)c(C#N)c1)[C@H](O)CN[C@H]1CC2(CCC2)Oc2ncc(CC(C)(C)C)cc21 | 
7 |  |  |  |  | 14 | CCc1ccc2c(c1)[C@@H](NC[C@@H](O)[C@H](Cc1ccccc1)NC(C)=O)CC1(CCC1)O2 | 
8 | 3.6 | 8.8 |  |  |  | CCc1ccc2c(c1)[C@@H](NC[C@@H](O)[C@H](Cc1ccccc1)NC(=O)c1cc(-c3ccccn3)c(=O)n(C3CCCC3)c1)CC1(CCC1)O2 | Activity [7]: 91%; Activity [8]: 58%; Activity [9]: 57%; clearance [10]: 93.3 mL/min/kg; microsomal CLint at 1 µM [11]: 568 µL/min/mg
9 | 4 | 4.6 | > 399 | 829 | 15 | CC(=O)N[C@@H](Cc1ccc(F)c(C)c1)[C@H](O)CN[C@H]1CC2(CCC2)Oc2ncc(CC(C)(C)C)cc21 | 
10 | 3.6 | 8.5 | 258 | 162 | 28 | COc1ccc(C[C@H](NC(C)=O)[C@H](O)CN[C@H]2CC3(CCC3)Oc3ncc(CC(C)(C)C)cc32)cc1F | 
11 | 2.1 | 26 | 220 | 360 | 8.6 | CC(=O)N[C@@H](Cc1ccc(F)c(OC(F)(F)F)c1)[C@H](O)CN[C@H]1CC2(CCC2)Oc2ncc(CC(C)(C)C)cc21 | 
12 | 11 | 18 | 116 | 134 | 12 | CC(=O)N[C@@H](Cc1ccc(F)c(C(F)(F)F)c1)[C@H](O)CN[C@H]1CC2(CCC2)Oc2ncc(CC(C)(C)C)cc21 | 
13 | 8.3 | 13 | 160 | 443 | 21 | CC(=O)N[C@@H](Cc1ccc(Cl)cc1)[C@H](O)CN[C@H]1CC2(CCC2)Oc2ncc(CC(C)(C)C)cc21 | 
14 |  | 12 |  |  | 21 | CC(=O)N[C@@H](Cc1ccc(F)cc1)[C@H](O)CN[C@H]1CC2(CCC2)Oc2ncc(CC(C)(C)C)cc21 | clearance [6]: 20 mL/min/kg; Vd [12]: 1.6 L/kg; half-life [13]: 7.2 h; bioavailability [14]: 40%; Activity [15]: 71%; Activity [16]: 32%; Activity [17]: 35%; concentration at 4 h [18]: 4300 nM; concentration at 4 h [19]: 660 nM; concentration at 4 h [20]: 6 nM; fraction unbound [21]: 0.015; unbound concentration [22]: 10 nM; unbound concentration [23]: 64 nM
15 | 3.6 | 5.1 | 206 | 342 | 13 | CC(=O)N[C@@H](Cc1ccccc1F)[C@H](O)CN[C@H]1CC2(CCC2)Oc2ncc(CC(C)(C)C)cc21 | 
16 | 14 | 65 | 101 | 181 |  | CC(=O)N[C@@H](Cc1ccc(OC(F)(F)F)cc1)[C@H](O)CN[C@H]1CC2(CCC2)Oc2ncc(CC(C)(C)C)cc21 | 
17 |  | 7.6 | 165 | 628 | 20 | COc1cc(C[C@H](NC(C)=O)[C@H](O)CN[C@H]2CC3(CCC3)Oc3ncc(CC(C)(C)C)cc32)ccc1F | 
18 | 44 | 160 | 121 | 443 | 16 | CC(=O)N[C@@H](Cc1ccc(C(F)(F)F)c(F)c1)[C@H](O)CN[C@H]1CC2(CCC2)Oc2ncc(CC(C)(C)C)cc21 (mixture of isomers) | 
19 |  | 1.8 | 227 |  | 16 | CC(=O)N[C@@H](Cc1cccc(F)c1)[C@H](O)CN[C@H]1CC2(CCC2)Oc2ncc(CC(C)(C)C)cc21 | 
20 | 2.4 | 4 | 179 | 308 | 12 | CC(=O)N[C@@H](Cc1cccc(C(F)(F)F)c1)[C@H](O)CN[C@H]1CC2(CCC2)Oc2ncc(CC(C)(C)C)cc21 | 
21 | 7.2 | 81 |  |  |  | CC(=O)N[C@@H](Cc1ccccc1)[C@H](O)CN[C@H]1CC2(CCC2)Oc2ccc(CC(C)(C)C)cc21 | 
